TRPC4 inh: blocks the mouse TRPC4 cation channel | Q9QUQ5 | HEK293 TRPC4beta/mu-opioid, DAMGO-evoked Fluo4 calcium flux; hits give low values | B-score at 10 µM | hit rate 0.39% among 300,000 | AID 2247;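 active = B-score over 3 SD under the library average, no early fluorescence shift, positive overall ratio signal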
Target sequence (Q9QUQ5 whole entry, looked up): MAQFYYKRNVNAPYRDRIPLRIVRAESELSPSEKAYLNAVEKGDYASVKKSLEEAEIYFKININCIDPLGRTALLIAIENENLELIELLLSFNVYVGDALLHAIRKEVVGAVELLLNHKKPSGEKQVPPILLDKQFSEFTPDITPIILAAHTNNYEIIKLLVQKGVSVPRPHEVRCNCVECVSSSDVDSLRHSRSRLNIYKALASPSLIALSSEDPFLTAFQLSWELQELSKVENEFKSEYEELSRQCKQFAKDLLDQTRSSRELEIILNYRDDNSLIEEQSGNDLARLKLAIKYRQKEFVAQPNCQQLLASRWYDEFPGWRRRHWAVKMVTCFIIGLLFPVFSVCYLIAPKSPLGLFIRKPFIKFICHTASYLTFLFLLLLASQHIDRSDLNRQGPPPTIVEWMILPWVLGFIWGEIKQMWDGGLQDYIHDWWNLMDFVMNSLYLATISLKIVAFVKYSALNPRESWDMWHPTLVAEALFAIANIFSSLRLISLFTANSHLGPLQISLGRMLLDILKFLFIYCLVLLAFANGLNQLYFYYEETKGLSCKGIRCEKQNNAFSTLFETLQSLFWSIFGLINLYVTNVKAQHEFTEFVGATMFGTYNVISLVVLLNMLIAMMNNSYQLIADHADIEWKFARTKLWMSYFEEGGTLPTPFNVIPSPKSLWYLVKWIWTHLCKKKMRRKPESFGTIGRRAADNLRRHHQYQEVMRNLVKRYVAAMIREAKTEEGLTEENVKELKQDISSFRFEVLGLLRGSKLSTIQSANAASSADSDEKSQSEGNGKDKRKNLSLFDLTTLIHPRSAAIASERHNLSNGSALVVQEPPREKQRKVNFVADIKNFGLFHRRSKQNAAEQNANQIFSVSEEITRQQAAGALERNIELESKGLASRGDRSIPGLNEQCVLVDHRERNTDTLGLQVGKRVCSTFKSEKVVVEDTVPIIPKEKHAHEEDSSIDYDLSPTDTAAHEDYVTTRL
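Assay system – HEK293 line stably carrying TRPC4beta and mu-opioid receptor · Doses – single dose · Detection – Fluo4 calcium-dye fluorescence, kinetic read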
TRPC4 PAM: allosterically enhances the mouse TRPC4 cation channel | hit rate 0.42% among 310,000 | HEK293 TRPC4beta/mu-opioid, DAMGO EC20, Fluo-4 Ca2+ flux; hits give high values | Q9QUQ5 | B-score at 10 µM;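 active = B-score of calcium response area above 5 SD of library B-scores, with initial fluorescence ratio within 5 SD of library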;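 note: B-score of integrated fluorescence ratio over time as area under calcium response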
TRPC6 inhibitor: blocks the mouse TRPC6 cation channel; HEK293-TRPC6, membrane potential dye, ACh-evoked depolarization; hits give low values; B-score at 10 µM; Q61143; hit rate 1.1% among 310,000;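 active = B-score under library mean minus 3 SD, initial fluorescence not abnormally high, positive integrated signal ratio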;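 note: B-score derived from integrated fluorescence ratio over the kinetic read; more negative B-score means stronger inhibition of depolarization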
TRPC6 act: activates the mouse TRPC6 cation channel; Q61143; HEK293-TRPC6 membrane potential dye fluorescence; hits give high values; B-score at 10 µM; hit rate 0.13% among 310,000; AID 2550;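 active = B-score of the integrated fluorescence ratio above library mean plus 3 SD, and starting fluorescence ratio within library mean plus 5 SD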;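 note: higher score means more depolarization so channel activation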
TRPC4 agonist: TRPC4 (mouse) channel activation; hit rate 0.49% among 310,000; B-score at 10 µM; HEK293 TRPC4beta/mu-opioid, Fluo4 calcium fluorescence; hits give high values; Q9QUQ5;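 active = B-score above 5 SD of library B-scores, and initial fluorescence ratio not above library mean plus 5 SD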;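 note: positive B-score marks a calcium rise read as TRPC4 activation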
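Assay system: HEK293 stable line with TRPC4beta plus mu-opioid receptor. Times: dye 45 min RT, read 110 s. Measured by: kinetic Fluo4 calcium fluorescence. Measure: B score of integrated ratio. Controls: assay buffer as low control, maximal DAMGO as high control.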
Numbers without * were called inactive; i = inactive; nt = not tested or not shown. In the library only some 2.3% were active in any assay of this set; here they are far more common.

SMILES	TRPC4 inh	TRPC4 PAM	TRPC6 inhibitor	TRPC6 act	TRPC4 agonist
C/C(=N\NC(=O)c1c[nH]c2ccccc12)c1ccccn1	i	i	i	i	i
Cc1ccccc1-n1c(SCC(=O)Nc2c(C)cccc2C)nc(O)cc1=O	i	i	i	i	i
CN(C)CCCn1c(=O)n(CCc2ccccc2)c(=O)c2c3c(sc21)CCCCC3	i	22*	i	i	i
O=C(N/N=C/c1cccnc1)c1ccccc1OCc1ccc(Br)cc1	i	i	i	i	i
O=C(NC1CCN(Cc2ccccc2)CC1)C12CC3CC(CC(C3)C1)C2	i	i	i	i	123*
CC1C(=O)N2CCCc3cc(S(=O)(=O)N4CCN(c5cccc(Cl)c5)CC4)cc1c32 (stereo not given)	i	i	i	i	i
Cc1cccc(C)c1OCc1nnc(SCC(=O)Nc2ccc(N3CCOCC3)cc2)o1	i	i	i	i	i
CCn1c(=O)c(C(=O)NNC(=O)c2ccccc2Cl)c(O)c2ccccc21	i	i	i	i	51*
CC(OC(=O)c1ccc(Cl)nc1)C(=O)N1CCc2ccccc21 (stereo not given)	i	i	i	i	i
Cc1ccc(SCCNC(=S)Nc2cc(C)ccc2C)cc1	i	i	i	i	i
CCCCN(CC)CCNC(=O)c1ccc2c(Cl)c3c(nc2c1)CCC3	i	12*	i	i	132*
O=C1c2ccccc2C(=O)c2c1ccc(C(=O)N1CCCCC1)c2NCCO	i	i	i	i	i
Cc1cc(C)cc(N/C(N)=N/c2nc(C)cc(C)n2)c1	-6*	i	i	i	i
O=[N+]([O-])c1ccc(N2CCN(CCO)CC2)c2ncccc12	i	21*	i	i	56*
O=c1[nH]c2cc(S(=O)(=O)CCO)ccc2o1	i	i	i	i	i
CN1CCN(Cc2cccc(Oc3ccc(Cl)cc3)c2)CC1	i	19*	i	i	i
Cc1ccc(C(C)C)c(OCCCCN2CCNCC2)c1	i	18*	i	i	i
Cc1nc2ccccc2n1CC(O)COc1ccccc1Cl (stereo not given)	-7*	i	i	i	i
CCN(CC)S(=O)(=O)c1ccc(C)c(NC(=S)N2CCN(Cc3ccc4c(c3)OCO4)CC2)c1	i	i	i	i	i
Clc1cccc(OCCCn2ccnc2)c1	i	i	i	i	i
c1ccc(-c2ccc(-c3ccccn3)nn2)nc1	i	i	-11*	i	i
Cc1cc(=O)[nH]c(-c2ccc(C(F)(F)F)cc2)n1	i	i	i	i	i
COc1ccc(C(=O)NC(=S)NNC(=O)c2cccc(C)c2)cc1	i	i	i	i	214*
COc1ccc(O)c(CN2CCCC(N3CCN(c4ccccc4OC)CC3)C2)c1 (stereo not given)	i	i	i	i	43*
O=C(COC(=O)c1cccnc1)Nc1ccc2c(c1)OCO2	i	i	i	i	i
SMILES	TRPC4 inh	TRPC4 PAM	TRPC6 inhibitor	TRPC6 act	TRPC4 agonist
CCOc1cc(/C=N/NC(=O)CCn2nc(C)cc2C)ccc1O	i	i	i	i	i
Cc1cccc(NS(=O)(=O)c2cccc(C(=O)NCC(c3ccco3)N(C)C)c2)c1 (stereo not given)	i	i	i	i	i
COc1ccc(CCC(=O)Nc2cc(Cl)ccc2N2CCN(C)CC2)cc1	i	12*	i	i	i
COc1ccc(C(=O)c2ccc(N3CCN(C(=O)c4ccc(F)cc4)CC3)c(F)c2)cc1Br	i	i	i	i	i
CC1(C#CC[N+]2(C)CCCCC2)CCC2C(O1)c1ccccc1OC2(C)C (stereo not given)	i	21*	i	i	i
CCOC(=O)C1CCN(C(=O)CCNS(=O)(=O)c2ccc3c(c2)CCN3C(=O)CC)CC1	i	i	i	i	i
COc1ccc(Nc2cc(C)nc3ccc(OC)cc23)cc1	-6*	i	i	i	i
COc1ccc2oc(C(=O)c3ccccc3)c(NC(=O)CN3CCN(C)CC3)c2c1	i	19*	-8.1*	i	51*
COc1ccc(CN2CCN(c3nc4ccccc4s3)CC2)cc1	i	23*	i	i	i
CCOC(=O)c1c(-c2cccc(C)c2)csc1NC(=O)C1CC=CCC1C(=O)O (stereo not given)	-6*	i	i	i	i
Cc1ccc2c(c1)C1CN(C)CCC1N2C(=S)NC(=O)c1ccc(Br)cc1 (stereo not given)	i	17*	i	i	i
Cc1ccc(Nc2nc(N/N=C/c3c[nH]c4ccccc34)nc(N3CCOCC3)n2)cc1	i	i	i	i	i
O=C(COC(=O)c1cccc([N+](=O)[O-])c1)NCc1cccs1	nt	i	i	i	i
Cc1sc2ncnc(NCC(c3ccco3)N3CCCC3)c2c1C (stereo not given)	i	i	i	i	163*
CCOC(=O)c1c(C)n(-c2ccccc2)c2ccc(O)cc12	i	i	i	i	i
O=C1Nc2ccc(Cl)cc2C(C#CC2CC2)(C(F)(F)F)O1 (stereo not given)	i	i	i	i	i
O=C(N/N=C/c1cc(Br)cc([N+](=O)[O-])c1O)c1ccc(NC(=O)c2ccc(F)cc2)cc1	i	i	i	i	i
CCN(Cc1ccccc1)S(=O)(=O)c1ccc(C(=O)N(CCCN(C)C)c2nc3cc4c(cc3s2)OCO4)cc1	-6*	i	i	i	45*
COc1ccc(NS(=O)(=O)c2cccc(C(=O)NCC(c3ccco3)N(C)C)c2)cc1 (stereo not given)	i	i	i	i	i
CCC(c1nnnn1C1CCCCC1)N1CCN(C(=O)c2ccco2)CC1 (stereo not given)	i	i	i	i	i
CC1CN(C)C(C)c2c1oc1ccc(N)cc21 (stereo not given)	i	i	i	i	239*
O=[N+]([O-])c1cccc(-c2nnc(-c3ccccc3)o2)c1	i	i	i	i	i
c1ccc2c(c1)COC(CNC1CCCCC1)OC2	i	i	i	i	i
CN1CCN(c2ccc(Cl)cc2NC(=O)/C=C/c2ccc(F)cc2)CC1	i	13*	i	i	i

Screening results: PubChem BioAssay, Johns Hopkins Ion Channel Center
